Source: PMC6226115 (Clinical and Translational Science, 2018)

Assay: Phase I safety and tolerability
Type: in vivo, human
In short: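 In a nonrandomised, open-label phase I study, healthy men received 5, 10, 25 or 50 mg once daily for 14 days, with CSF sampled through a lumbar catheter. Safety was scored as the number of subjects with adverse events and summarised descriptively.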

[1] = 5 mg once daily for 14 days (n = 6)
[2] = 10 mg once daily for 14 days (n = 6)
[3] = 25 mg once daily for 14 days (n = 8)
[4] = 50 mg once daily for 14 days (n = 5)

Question: With `C[C@@H](Oc1ccc(S(C)(=O)=O)cc1C(=O)N1C[C@@H]2C[C@]2(c2cc(C(F)(F)F)on2)C1)C(F)(F)F` [BI 425809] as the molecule, how does the “Abdominal pain, subjects with AE” value [1] read?
Answer: 0 n (%)

Question: What about the “Back pain, subjects with AE” value [1] of the same molecule?
Answer: 3 (50.0) n (%)

Question: And the “Catheter site pain, subjects with AE” value [1]?
Answer: 1 (16.7) n (%)

Question: And the “Diarrhea, subjects with AE” value [1]?
Answer: 0 n (%)

Question: What about the “Dizziness, subjects with AE” value [1] of the same molecule?
Answer: 0 n (%)

Question: What about the “Dry mouth, subjects with AE” value [1] of the same molecule?
Answer: 0 n (%)

Question: What about the “Fatigue, subjects with AE” value [1] of the same molecule?
Answer: 0 n (%)

Question: And the “Gingivitis, subjects with AE” value [1]?
Answer: 0 n (%)

Question: And the “Muscle spasms, subjects with AE” value [1]?
Answer: 1 (16.7) n (%)

Question: And the “Musculoskeletal stiffness, subjects with AE” value (from here on “Musculoskeletal stiffness”) [1]?
Answer: 0 n (%)

Question: And the “Nasopharyngitis, subjects with AE” value [1]?
Answer: 0 n (%)

Question: And the “Nausea, subjects with AE” value [1]?
Answer: 1 (16.7) n (%)

Question: What about the “Neck pain, subjects with AE” value [1] of the same molecule?
Answer: 0 n (%)

Question: And the “Paraesthesia, subjects with AE” value [1]?
Answer: 1 (16.7) n (%)

Question: And the “Procedural headache, subjects with AE” value [1]?
Answer: 4 (66.7) n (%)

Question: And the “Procedural pain, subjects with AE” value [1]?
Answer: 0 n (%)

Question: What about the “Somnolence, subjects with AE” value [1] of the same molecule?
Answer: 1 (16.7) n (%)

Question: And the “Tension headache, subjects with AE” value [1]?
Answer: 0 n (%)

Question: What about the “Total with AEs (treatment-emergent)” value [1] of the same molecule?
Answer: 5 (83.3) n (%)

Question: What about the “Upper abdominal pain, subjects with AE” value [1] of the same molecule?
Answer: 0 n (%)

Question: What about the “Vomiting, subjects with AE” value [1] of the same molecule?
Answer: 1 (16.7) n (%)

Question: What about the “Wound, subjects with AE” value [1] of the same molecule?
Answer: 0 n (%)

Question: And the “Abdominal pain, subjects with AE” value [2]?
Answer: 0 n (%)

Question: And the “Back pain, subjects with AE” value [2]?
Answer: 0 n (%)

Question: And the “Catheter site pain, subjects with AE” value [2]?
Answer: 0 n (%)

Question: What about the “Diarrhea, subjects with AE” value [2] of the same molecule?
Answer: 0 n (%)

Question: What about the “Dizziness, subjects with AE” value [2] of the same molecule?
Answer: 1 (16.7) n (%)

Question: What about the “Dry mouth, subjects with AE” value [2] of the same molecule?
Answer: 0 n (%)

Question: What about the “Fatigue, subjects with AE” value [2] of the same molecule?
Answer: 0 n (%)

Question: And the “Gingivitis, subjects with AE” value [2]?
Answer: 1 (16.7) n (%)

Question: What about the “Muscle spasms, subjects with AE” value [2] of the same molecule?
Answer: 0 n (%)

Question: And the “Musculoskeletal stiffness” value [2]?
Answer: 0 n (%)

Question: What about the “Nasopharyngitis, subjects with AE” value [2] of the same molecule?
Answer: 0 n (%)

Question: And the “Nausea, subjects with AE” value [2]?
Answer: 2 (33.3) n (%)

Question: And the “Neck pain, subjects with AE” value [2]?
Answer: 1 (16.7) n (%)

Question: And the “Paraesthesia, subjects with AE” value [2]?
Answer: 0 n (%)

Question: And the “Procedural headache, subjects with AE” value [2]?
Answer: 4 (66.7) n (%)

Question: What about the “Procedural pain, subjects with AE” value [2] of the same molecule?
Answer: 0 n (%)

Question: What about the “Somnolence, subjects with AE” value [2] of the same molecule?
Answer: 0 n (%)

Question: What about the “Tension headache, subjects with AE” value [2] of the same molecule?
Answer: 0 n (%)

Question: And the “Total with AEs (treatment-emergent)” value [2]?
Answer: 5 (83.3) n (%)

Question: And the “Upper abdominal pain, subjects with AE” value [2]?
Answer: 0 n (%)

Question: And the “Vomiting, subjects with AE” value [2]?
Answer: 1 (16.7) n (%)

Question: And the “Wound, subjects with AE” value [2]?
Answer: 1 (16.7) n (%)

Question: What about the “Abdominal pain, subjects with AE” value [3] of the same molecule?
Answer: 1 (12.5) n (%)

Question: What about the “Back pain, subjects with AE” value [3] of the same molecule?
Answer: 4 (50.0) n (%)

Question: And the “Catheter site pain, subjects with AE” value [3]?
Answer: 0 n (%)

Question: And the “Diarrhea, subjects with AE” value [3]?
Answer: 1 (12.5) n (%)

Question: And the “Dizziness, subjects with AE” value [3]?
Answer: 1 (12.5) n (%)

Question: And the “Dry mouth, subjects with AE” value [3]?
Answer: 1 (12.5) n (%)

Question: And the “Fatigue, subjects with AE” value [3]?
Answer: 1 (12.5) n (%)

Question: And the “Gingivitis, subjects with AE” value [3]?
Answer: 0 n (%)

Question: What about the “Muscle spasms, subjects with AE” value [3] of the same molecule?
Answer: 0 n (%)

Question: What about the “Musculoskeletal stiffness” value [3] of the same molecule?
Answer: 1 (12.5) n (%)

Question: What about the “Nasopharyngitis, subjects with AE” value [3] of the same molecule?
Answer: 0 n (%)

Question: What about the “Nausea, subjects with AE” value [3] of the same molecule?
Answer: 2 (25.0) n (%)

Question: What about the “Neck pain, subjects with AE” value [3] of the same molecule?
Answer: 1 (12.5) n (%)

Question: And the “Paraesthesia, subjects with AE” value [3]?
Answer: 0 n (%)

Question: What about the “Procedural headache, subjects with AE” value [3] of the same molecule?
Answer: 5 (62.5) n (%)

Question: What about the “Procedural pain, subjects with AE” value [3] of the same molecule?
Answer: 1 (12.5) n (%)

Question: And the “Somnolence, subjects with AE” value [3]?
Answer: 0 n (%)

Question: What about the “Tension headache, subjects with AE” value [3] of the same molecule?
Answer: 1 (12.5) n (%)

Question: And the “Total with AEs (treatment-emergent)” value [3]?
Answer: 8 (100.0) n (%)

Question: And the “Upper abdominal pain, subjects with AE” value [3]?
Answer: 1 (12.5) n (%)

Question: What about the “Vomiting, subjects with AE” value [3] of the same molecule?
Answer: 2 (25.0) n (%)

Question: And the “Wound, subjects with AE” value [3]?
Answer: 0 n (%)

Question: And the “Abdominal pain, subjects with AE” value [4]?
Answer: 0 n (%)

Question: And the “Back pain, subjects with AE” value [4]?
Answer: 1 (20.0) n (%)

Question: And the “Catheter site pain, subjects with AE” value [4]?
Answer: 0 n (%)

Question: And the “Diarrhea, subjects with AE” value [4]?
Answer: 0 n (%)

Question: And the “Dizziness, subjects with AE” value [4]?
Answer: 0 n (%)

Question: What about the “Dry mouth, subjects with AE” value [4] of the same molecule?
Answer: 0 n (%)

Question: And the “Fatigue, subjects with AE” value [4]?
Answer: 1 (20.0) n (%)
